≈ marks a conversion by molar mass, not a printed value. Calls of active or inactive are those of the source. The calls are words filed in the database; no cut-off is given here.
Assays:
[1] = Solubility of compound in phosphate buffer at pH 7.4; format: physicochemical
[2] = target: T1, Heat shock protein HSP90 (Homo sapiens, UniProt P07900+P08238); assay: Inhibition of human HSP90 in HCT116 cells assessed as degradation of Akt incubated for 24 hrs by Western blot method; format: cell-based
In short: (§1)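 Cells exposed to a range of concentrations for 24 h. Lysates analyzed by Western blot with Her2-, Hsp70- and Akt-specific antibodies.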

[3] = target: T1, Heat shock protein HSP90; assay: Inhibition of human HSP90 in HCT116 cells expressing Her2 gene assessed as degradation of Her2 after 4 hrs by luciferase reporter gene assay; format: cell-based; conditions: hct-116
In short: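 HCT116 cells stably transfected with Her2 kinase domain (aa 641–975) fused to firefly luciferase. Seeded at 10 000 per well in DMEM with 10% serum and left overnight. Compound added from DMSO (0.4% final) for 4 h. Steady-Glo added at room temperature for 5 min, then luminescence read.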

[4] = Half life in Swiss nude mouse at 2.5 mg/kg, iv by LC-ESI-MS/MS method; format: ADME, organism-based; design: dose 2.5 mg/kg, route intravenous; conditions: in vivo
In short: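 Intravenous dose in mice, vehicle DMA/PEG300/EtOH/H2O 3/40/12/45. Sampling at 5, 15, 30, 60, 120, 240, 480 and 720 min, three or five animals per time point. Cardiac-puncture EDTA plasma. Acetonitrile protein precipitation with internal standard, then LC-ESI-MS/MS (10–10 000 ng/mL curve). Parameters by noncompartmental fit.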

[5] = tested on: Mus musculus; assay: Inhibition of HSP90 in mouse liver assessed as induction of HSP70 mRNA expression at 100 mg/kg, po after 6 hrs relative to control; format: functional
[6] = target: T1, Heat shock protein HSP90; assay: Inhibition of human HSP90 in DU145 cells assessed as degradation of Akt incubated for 24 hrs by Western blot method; format: cell-based; in short: as §1
[7] = tested on: NCI-N87; assay: Antitumor activity against human NCI-N87 cells xenografted in nude mouse assessed as tumor regression at 125 mg/kg, po qd for 22 days measured twice a week; conditions: 528 h
[8] = Cmax in Swiss nude mouse at 100 mg/kg, po by LC-ESI-MS/MS method; format: ADME, organism-based; design: dose 100 mg/kg, route oral; conditions: in vivo
In short: (§2)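 Single oral gavage in mice, vehicle 40% Captisol in phosphate buffer. EDTA plasma from cardiac puncture. Acetonitrile precipitation with internal standard, then LC-ESI-MS/MS quantitation against a 10–10 000 ng/mL standard curve. Cmax and AUC by noncompartmental analysis.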

[9] = tested on: HT-29; assay: Cytotoxicity against human HT-29 cells assessed as inhibition of tumor growth incubated for 72 hrs by luminometry; format: functional, cell-based; conditions: HT-29, 72 h
In short: (§3)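 Cells seeded at 5000 per well in DMEM with 10% serum and left overnight. Compound added from DMSO dilutions (0.4% DMSO final) for 72 h. After 5 min at room temperature, ATPLite two-step lysis and substrate added, 5 min incubation, then luminescence read. Values are the mean of at least two experiments.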

[10] = tested on: NCI-N87; assay: Antitumor activity against human NCI-N87 cells xenografted in po dosed nude mouse assessed as tumor growth inhibition administered as qd for 22 days measured twice a week; format: functional, organism-based
In short: (§4)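 Female nude mice (Crl:NU-Fox1nu) implanted subcutaneously in the right flank with 5 million NCI-N87 cells. At median tumor volume of roughly >100 mm3, randomized to 5 cohorts of 10. Dosed orally once daily for 22 days with vehicle (40% w/w Captisol) or 50, 75, 125 or 200 mg/kg. Tumor size and body weight measured at least twice weekly.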

[11] = Tmax in Swiss nude mouse at 10 mg/kg, po by LC-ESI-MS/MS method; format: ADME, organism-based; design: dose 10 mg/kg, route oral; conditions: in vivo
In short: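 Mice dosed by oral gavage, vehicle DMA/PEG300/EtOH/H2O (3/40/12/45, v/v/v/v). Blood drawn by cardiac puncture into EDTA plasma. Three or five animals per time point. Plasma precipitated with acetonitrile plus internal standard. Quantified by LC-ESI-MS/MS against a 10–10 000 ng/mL standard curve with QC samples. Noncompartmental analysis.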

[12] = AUC in Swiss nude mouse at 100 mg/kg, po by LC-ESI-MS/MS method; format: ADME, organism-based; design: dose 100 mg/kg, route oral; conditions: plasma; in short: as §2
[13] = target: T1, Heat shock protein HSP90; assay: Inhibition of human HSP90 in HCT116 cells assessed as induction of HSP70 incubated for 24 hrs by Western blot method; format: cell-based; conditions: HCT-116; in short: as §1
[14] = tested on: HCT-116; assay: Cytotoxicity against human HCT116 cells assessed as inhibition of tumor growth incubated for 72 hrs by luminometry; format: functional, cell-based; conditions: HCT-116, 72 h; in short: as §3
[15] = tested on: Mus musculus; assay: Toxicity in nude mouse xenografted with human NCI-N87 cells assessed as effect on body weight at 75 mg/kg, po qd for 22 days measured twice a week; format: organism-based; design: dose 75 mg/kg, route oral; conditions: in vivo, 528 h; in short: as §4
[16] = tested on: BT-474; assay: Cytotoxicity against human BT474 cells assessed as inhibition of tumor growth incubated for 72 hrs by luminometry; format: functional, cell-based; conditions: BT-474, 72 h; in short: as §3
[17] = tested on: NCI-N87; assay: Antitumor activity against human NCI-N87 cells xenografted in nude mouse assessed as tumor regression at 200 mg/kg, po qd for 22 days measured twice a week; conditions: 528 h
[18] = target: T1, Heat shock protein HSP90; assay: Inhibition of human HSP90 in NCI-N87 cells assessed induction of HSP70 incubated for 24 hrs by Western blot method; format: cell-based; in short: as §1
[19] = tested on: NCI-N87; assay: Cytotoxicity against human NCI-N87 cells assessed as inhibition of tumor growth incubated for 72 hrs by luminometry; format: functional, cell-based; conditions: NCI-N87, 72 h; in short: as §3
[20] = tested on: Mus musculus; assay: Toxicity in nude mouse xenografted with human NCI-N87 cells assessed as effect on body weight at 125 mg/kg, po qd for 22 days measured twice a week; format: organism-based; design: dose 125 mg/kg, route oral; conditions: in vivo, 528 h; in short: as §4
[21] = Permeability of the compound after 30 mins by PAMPA; format: ADME; conditions: read-out: permeability
In short: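 Double-sink PAMPA with donor solutions at pH 5.0, 6.2 and 7.4. Filter coated with phospholipid in dodecane. Sandwich incubated 30 min at 37 °C with stirring equivalent to a 40 μm aqueous boundary layer. Permeability calculated from UV spectra at 250–490 nm. Verapamil run as positive control.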

[22] = tested on: OVCAR-8; assay: Cytotoxicity against human OVCAR8 cells assessed as inhibition of tumor growth incubated for 72 hrs by luminometry; format: functional, cell-based; conditions: OVCAR-8, 72 h; in short: as §3
[23] = tested on: NCI-H69; assay: Cytotoxicity against human NCI-H69 cells assessed as inhibition of tumor growth incubated for 72 hrs by luminometry; format: functional, cell-based; conditions: NCI-H69, 72 h; in short: as §3
[24] = tested on: Mus musculus; assay: Toxicity in nude mouse xenografted with human NCI-N87 cells assessed as effect on body weight at 200 mg/kg, po qd for 22 days measured twice a week; format: organism-based; design: dose 200 mg/kg, route oral; conditions: in vivo, 528 h; in short: as §4
[25] = tested on: NCI-N87; assay: Antitumor activity against human NCI-N87 cells xenografted in nude mouse assessed as tumor growth inhibition at 75 mg/kg, po qd for 22 days measured twice a week; format: functional; conditions: NCI-N87, 528 h, read-out: TGI; in short: as §4
[26] = tested on: Mus musculus; assay: Inhibition of HSP90 in human NCI-N87 cells xenografted nude mouse tumor assessed as induction of HSP70 mRNA expression at 50 to 200 mg/kg, po qd for 22 days; format: functional, organism-based
[27] = tested on: A549; assay: Cytotoxicity against human A549 cells assessed as inhibition of tumor growth incubated for 72 hrs by luminometry; format: functional, cell-based; conditions: A549, 72 h; in short: as §3

Which solubility [1] does the source give for `C[C@H](O)C(=O)N1CCC(CCn2c(Sc3cc4c(cc3Br)OCO4)nc3c(N)ncnc32)CC1` here?
Its solubility is 20 µM (≈ 11 µg/mL).

What about the inhibition ([2]; HCT-116) of the same compound?
The inhibition was “Dose-dependent effect”.

What about the IC50 ([2]; hct-116) of the same compound?
The IC50 was 0.1 µM.

What about the IC50 [3] of the same compound?
The IC50 was 0.06 µM.

And the half-life [4]?
The half-life was 84 min.

And the “fold change (FC)” value [5]?
The value was 53.

What about the inhibition ([6]; DU-145) of the same compound?
Its inhibition is “Dose-dependent effect”.

What about the IC50 ([6]; du-145) of the same compound?
Its IC50 is 0.1 µM.

What about the tumor regression at 125 mg/kg [7] of the same compound?
The tumor regression at 125 mg/kg was 10%.

What about the Cmax [8] of the same compound?
The Cmax was 13100 ng/mL.

What about the IC50 [9] of the same compound?
The IC50 was 420 nM.

What about the TGI [10] of the same compound?
The TGI was “Dose-dependent effect”.

And the Tmax [11]?
Its Tmax is 15 min.

What about the AUC [12] of the same compound?
Its AUC is 81800 ng·h/mL.

And the inhibition [13]?
Its inhibition is “Dose-dependent effect”.

What about the IC50 [14] of the same compound?
Its IC50 is 540 nM.

And the Activity [15]?
The Activity was “Non-toxic”.

What about the IC50 [16] of the same compound?
Its IC50 is 550 nM.

What about the tumor regression at 200 mg/kg [17] of the same compound?
The tumor regression at 200 mg/kg was 48%.

And the inhibition [18]?
The inhibition was “Dose-dependent effect”.

And the IC50 [19]?
Its IC50 is 200 nM.

What about the Activity [20] of the same compound?
The Activity was “Non-toxic”.

And the Papp at 0.5 h [21]?
The Papp at 0.5 h was greater than 350 ×10⁻⁶ cm/s.

And the IC50 [22]?
The IC50 was 490 nM.

And the IC50 [23]?
Its IC50 is 150 nM.

What about the Activity [24] of the same compound?
Its Activity is “Non-toxic”.

And the inhibition in vivo at 75 mg/kg [25]?
Its inhibition in vivo at 75 mg/kg is 62%.

And the inhibition [26]?
The inhibition was “Active”.

And the IC50 [27]?
Its IC50 is 770 nM.
